ChEMBL document CHEMBL4406846, “Development of novel multipotent compounds modulating endocannabinoid and dopaminergic systems” (Eur J Med Chem, 2019)
In brackets after ≈: the same amount, converted by molar mass. Activity calls are given as the source filed them. The calls are words filed in the database; no cut-off is given here.

Columns and labels:
D(2) dopamine receptor = D(2) dopamine receptor (Homo sapiens, UniProt P14416); test: Displacement of [3H]-spiperone from human D2 receptor expressed in CHO cells co-expressing Galpha16 incubated for 120 mins by liquid scintillation counting method; assay type: cell-based
Chain of D(2) dopamine receptor (P14416 whole entry): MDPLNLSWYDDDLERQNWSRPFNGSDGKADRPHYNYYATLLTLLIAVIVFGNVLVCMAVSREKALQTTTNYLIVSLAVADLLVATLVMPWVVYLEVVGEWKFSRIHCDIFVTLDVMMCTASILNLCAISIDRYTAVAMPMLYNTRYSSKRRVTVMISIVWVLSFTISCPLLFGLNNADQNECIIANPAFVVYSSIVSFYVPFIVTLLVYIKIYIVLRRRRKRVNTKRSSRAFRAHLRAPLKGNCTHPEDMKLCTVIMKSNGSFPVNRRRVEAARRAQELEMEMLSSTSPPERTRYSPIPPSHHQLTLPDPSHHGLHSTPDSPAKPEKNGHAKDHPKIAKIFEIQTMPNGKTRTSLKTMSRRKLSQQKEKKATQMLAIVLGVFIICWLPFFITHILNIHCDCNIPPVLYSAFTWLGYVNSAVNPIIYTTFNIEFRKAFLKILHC
Outline: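 Membranes from CHO cells expressing hD2 with Gα16; 2 μg protein/well, 0.08 nM [³H]-spiperone final, 23 °C for 120 min. Stopped by rapid filtration on PEI-soaked GF/B filters, bound radioactivity counted; Ki by Cheng-Prusoff; at least three experiments.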

[1] = target: T1, Fatty-acid amide hydrolase 1 (Mus musculus, UniProt O08914); test: Inhibition of FAAH in mouse brain membranes using [14C]-AEA as substrate incubated for 15 mins by scintillation counting method; assay type: cell membranes
T1 sequence (O08914 whole entry): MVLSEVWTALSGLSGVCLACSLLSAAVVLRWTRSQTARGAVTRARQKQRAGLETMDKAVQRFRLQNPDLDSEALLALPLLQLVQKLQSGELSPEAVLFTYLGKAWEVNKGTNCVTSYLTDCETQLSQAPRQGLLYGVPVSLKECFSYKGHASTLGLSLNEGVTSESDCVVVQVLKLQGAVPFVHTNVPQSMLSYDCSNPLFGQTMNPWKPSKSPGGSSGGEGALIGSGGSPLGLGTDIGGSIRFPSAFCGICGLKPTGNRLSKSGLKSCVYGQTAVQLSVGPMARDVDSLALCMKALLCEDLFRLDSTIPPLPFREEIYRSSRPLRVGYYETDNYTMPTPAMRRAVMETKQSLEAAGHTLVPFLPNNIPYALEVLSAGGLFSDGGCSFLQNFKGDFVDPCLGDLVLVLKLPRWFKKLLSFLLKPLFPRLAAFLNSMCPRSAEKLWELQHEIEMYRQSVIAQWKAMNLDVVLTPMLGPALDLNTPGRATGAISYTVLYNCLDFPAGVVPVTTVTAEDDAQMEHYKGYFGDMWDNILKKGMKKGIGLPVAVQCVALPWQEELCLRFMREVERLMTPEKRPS

D(3) dopamine receptor = D(3) dopamine receptor (Homo sapiens, UniProt P35462); test: Displacement of [3H]-spiperone from human D3 receptor expressed in CHO cells co-expressing Galpha16 incubated for 120 mins by liquid scintillation counting method; assay type: cell-based
Chain of D(3) dopamine receptor (P35462 whole entry): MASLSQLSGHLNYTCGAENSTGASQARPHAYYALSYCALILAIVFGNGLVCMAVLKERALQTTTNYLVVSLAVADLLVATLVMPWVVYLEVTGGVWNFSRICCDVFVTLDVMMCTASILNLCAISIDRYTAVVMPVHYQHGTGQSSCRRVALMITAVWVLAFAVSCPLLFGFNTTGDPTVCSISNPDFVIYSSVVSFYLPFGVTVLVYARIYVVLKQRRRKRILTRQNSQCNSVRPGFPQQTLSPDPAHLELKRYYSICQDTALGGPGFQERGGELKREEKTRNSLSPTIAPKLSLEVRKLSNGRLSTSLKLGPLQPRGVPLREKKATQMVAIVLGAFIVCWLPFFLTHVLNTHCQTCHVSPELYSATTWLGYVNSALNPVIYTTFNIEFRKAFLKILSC

[2] = target: Voltage-gated inwardly rectifying potassium channel KCNH2 (Homo sapiens, UniProt Q12809); test: Inhibition of human ERG expressed in HEK293 cells […] by patch clamp assay; assay type: cell-based
Chain of Voltage-gated inwardly rectifying potassium channel KCNH2 (Q12809 whole entry): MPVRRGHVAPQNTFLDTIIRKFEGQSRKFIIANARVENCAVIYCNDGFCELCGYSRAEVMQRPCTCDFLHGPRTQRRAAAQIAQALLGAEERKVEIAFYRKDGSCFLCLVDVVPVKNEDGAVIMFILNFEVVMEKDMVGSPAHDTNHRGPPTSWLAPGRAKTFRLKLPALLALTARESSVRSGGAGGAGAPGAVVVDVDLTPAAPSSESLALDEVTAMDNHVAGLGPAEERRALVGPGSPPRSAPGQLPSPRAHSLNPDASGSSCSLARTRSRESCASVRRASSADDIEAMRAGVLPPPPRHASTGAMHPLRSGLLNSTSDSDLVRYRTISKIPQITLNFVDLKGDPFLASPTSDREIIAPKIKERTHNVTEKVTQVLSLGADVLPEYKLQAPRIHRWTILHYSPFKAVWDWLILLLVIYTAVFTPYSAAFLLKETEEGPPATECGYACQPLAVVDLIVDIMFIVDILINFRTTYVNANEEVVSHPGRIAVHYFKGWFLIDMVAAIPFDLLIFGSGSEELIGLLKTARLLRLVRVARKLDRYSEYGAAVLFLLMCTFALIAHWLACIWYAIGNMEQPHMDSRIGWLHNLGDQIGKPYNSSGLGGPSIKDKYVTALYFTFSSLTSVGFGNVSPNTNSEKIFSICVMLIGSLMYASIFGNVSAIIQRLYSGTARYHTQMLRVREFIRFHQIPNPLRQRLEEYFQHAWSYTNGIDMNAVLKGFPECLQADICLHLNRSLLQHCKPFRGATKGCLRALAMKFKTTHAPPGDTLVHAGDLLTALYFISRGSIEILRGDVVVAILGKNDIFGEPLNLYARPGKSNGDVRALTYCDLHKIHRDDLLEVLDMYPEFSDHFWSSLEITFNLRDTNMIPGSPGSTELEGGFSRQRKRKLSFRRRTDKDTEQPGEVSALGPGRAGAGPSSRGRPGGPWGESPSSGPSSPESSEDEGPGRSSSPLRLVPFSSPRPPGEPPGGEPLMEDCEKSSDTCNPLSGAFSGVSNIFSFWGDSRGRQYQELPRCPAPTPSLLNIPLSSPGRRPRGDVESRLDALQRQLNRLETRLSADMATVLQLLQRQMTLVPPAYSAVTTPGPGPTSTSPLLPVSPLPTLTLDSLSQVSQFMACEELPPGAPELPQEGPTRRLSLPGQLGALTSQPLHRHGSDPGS
Outline: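 HEK293 cells stably expressing hERG under a tetracycline-inducible promoter (10 μg/mL tetracycline for 24, 48 or 72 h). Automated patch clamp, tail current; 0.1, 1 and 10 μM in 0.1% DMSO after 3 min vehicle, 5 min exposure. Residual current vs vehicle gives % inhibition; IC50 estimated; at least two cells.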

[3] = target: T1, Fatty-acid amide hydrolase 1; test: Inhibition of FAAH in mouse brain membranes assessed as inhibitory constant using [14C]-AEA as substrate incubated for 15 mins by scintillation counting method; assay type: cell membranes
Outline: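 Mouse brain incubated with 10 μM [¹⁴C]AEA at 37 °C for 15 min, pH 9.0, compound added to the medium. Stopped with chloroform/methanol 2:1; [¹⁴C]ethanolamine released into the aqueous phase measured. Mean of at least three experiments.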

[4] = Metabolic stability in human liver microsomes assessed as apparent decay constant at 5 uM incubated for 60 mins by UV-Vis spectrophotometry; assay type: ADME, Microsome; conditions: 1 h
[5] = Metabolic stability in rat liver microsomes assessed as apparent decay constant at 5 uM incubated for 60 mins by UV-Vis spectrophotometry; assay type: ADME, Microsome; conditions: 1 h
[6] = target: T2, Monoglyceride lipase (Mus musculus) (UniProt O35678); test: Inhibition of MAGL in mouse brain assessed as release of [3H]glycerol using [3H]-2-OG as substrate incubated for 30 mins by scintillation counting method; assay type: tissue-based
T2 sequence (whole entry): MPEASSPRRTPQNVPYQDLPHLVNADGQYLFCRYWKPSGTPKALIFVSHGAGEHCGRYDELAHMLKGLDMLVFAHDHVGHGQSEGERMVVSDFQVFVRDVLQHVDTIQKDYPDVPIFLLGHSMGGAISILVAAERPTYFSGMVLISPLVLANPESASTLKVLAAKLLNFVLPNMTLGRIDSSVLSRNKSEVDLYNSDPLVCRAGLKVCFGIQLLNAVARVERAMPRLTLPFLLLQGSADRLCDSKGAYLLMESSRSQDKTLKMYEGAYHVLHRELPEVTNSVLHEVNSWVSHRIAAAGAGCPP
Outline: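 Mouse brain homogenised in 50 mM sodium phosphate pH 8.0 with 0.32 M sucrose, spun sequentially up to 100,000×g. Final supernatant incubated with 10 μM [³H]2-OG at 37 °C for 30 min; stopped with chloroform/methanol and aqueous [³H]glycerol scintillation-counted.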

[7] = Metabolic stability in human liver microsomes assessed as intrinsic clearance at 5 uM incubated for 60 mins by UV-Vis spectrophotometry; assay type: ADME, Microsome; conditions: read-out: CLH
[8] = Solubility of compound in DMSO at pH 3 incubated for […] by HPLC/UV/DAD analysis; assay type: physicochemical
Outline: (§1)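 10 mM DMSO stock diluted to 250 μM (2.5% DMSO) in 50 mM acetic acid (pH 3.0) or 50 mM PBS (pH 7.4). Shaken 24 h at 25 °C, filtered, diluted 1:2 and quantified by HPLC-UV at 254 nm against a 250 μM standard; triplicate average.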

IMR-32 [9] = test: Antiinflammatory activity in human IMR32 cells assessed as reduction in LPS-induced NF-kappaB-DNA binding at 0.5 and 1 uM preincubated for 24 hrs followed by LPS stimulation and measured after 30 mins by ELISA; assay type: functional, cell-based
Outline: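 IMR 32 cells pre-treated 24 h at 0.5 and 1 μM, then challenged with 100 μg/mL LPS for 30 min; NF-κB p65 binding of nuclear extracts to the DNA consensus sequence measured. Mean ± SEM of 3 independent experiments.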

[10] = Retention time of compound in human liver microsomes incubated for 30 mins by HPLC analysis; assay type: ADME, Microsome; conditions: 0.5 h
[11] = target: Cannabinoid receptor 1 (Mus musculus) (UniProt P47746); test: Displacement of [3H]CP55, 940 from mouse brain membrane CB1 receptor
Chain of Cannabinoid receptor 1 (Mus musculus) (P47746 whole entry): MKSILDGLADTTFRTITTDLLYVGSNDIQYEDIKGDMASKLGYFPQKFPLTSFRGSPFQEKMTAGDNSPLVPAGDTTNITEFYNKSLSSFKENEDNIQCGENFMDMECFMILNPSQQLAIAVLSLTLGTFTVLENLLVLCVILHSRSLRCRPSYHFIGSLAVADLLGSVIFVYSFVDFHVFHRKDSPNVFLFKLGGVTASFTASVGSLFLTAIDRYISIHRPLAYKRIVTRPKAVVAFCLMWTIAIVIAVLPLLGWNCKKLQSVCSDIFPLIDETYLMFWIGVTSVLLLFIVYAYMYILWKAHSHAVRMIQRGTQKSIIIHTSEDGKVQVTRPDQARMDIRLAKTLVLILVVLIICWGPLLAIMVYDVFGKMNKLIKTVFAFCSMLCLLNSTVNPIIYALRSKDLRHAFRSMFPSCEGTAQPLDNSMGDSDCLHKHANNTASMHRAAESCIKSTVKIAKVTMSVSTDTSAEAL
Outline: (§2)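 Mouse brain membrane fraction (18000×g pellet) in 50 mM Tris-HCl, 2 mM Tris-EDTA, 3 mM MgCl2, pH 7.4. Rapid filtration binding with the agonist [³H]CP55,940; nonspecific binding defined with 1 μM unlabelled agonist; compound added directly to the incubation.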

NIH3T3 = test: Cytotoxicity against mouse NIH/3T3 cells assessed as cell viability incubated for 24 hrs by neutral red uptake based assay; conditions: NIH3T3, 24 h
Outline: (§3)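 NIH3T3 or U-373-MG cells grown in DMEM with 10% FCS at 37 °C, 5% CO2; compound from DMSO stock diluted in complete medium, 4–100 μM, 24 h. Viability by Neutral Red Uptake (3 h NR loading, acetic acid/ethanol extraction, A540), normalised to % control; IC50 reported. Three experiments in six replicates, Student's t test.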

[12] = Solubility of compound in DMSO at pH 7.4 incubated for […] by HPLC/UV/DAD analysis; assay type: physicochemical; outline: as §1
[13] = Metabolic stability in rat liver microsomes assessed as intrinsic clearance at 5 uM incubated for 60 mins by UV-Vis spectrophotometry; assay type: ADME, Microsome; conditions: read-out: CLH
IMR-32 [14] = test: Cytotoxicity against human IMR32 cells at 0.1 to 50 uM incubated for 24 hrs by LDH release assay; assay type: cell-based; conditions: imr-32, 24 h
Outline: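 IMR 32 cells exposed 24 h to 0.1, 0.5, 1, 5, 10 and 50 μM; LDH release expressed as percent of maximal release from Triton X-100-treated cells (100%). Samples run at least in triplicate, mean ± SD.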

[15] = Metabolic stability in rat liver microsomes assessed as half life at 5 uM incubated for 60 mins by UV-Vis spectrophotometry; assay type: ADME, Microsome
IMR-32 [16] = test: Antiinflammatory activity in human IMR32 cells assessed as reduction in LPS-induced NF-kappaB-DNA binding at 0.5 and 1 uM preincubated for 24 hrs followed by LPS stimulation and measured after 30 mins by immunoblot analysis; assay type: functional, cell-based
[17] = Chemical stability of compound in DMSO assessed as remaining compound at pH 3 incubated for 24 hrs by HPLC/UV/DAD analysis; assay type: physicochemical; conditions: read-out: Stability
Outline: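 Samples at 250 μM (2.5% DMSO) in 50 mM acetic acid, pH 3.0, held 24 h at 25 °C. HPLC/UV/DAD peak area at 254 nm after 24 h divided by area at T0 × 100; triplicate average.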

U373 MG = test: Cytotoxicity against human U373MG cells assessed as cell viability incubated for 24 hrs by neutral red uptake based assay; design: species or system U-373MG ATCC; outline: as §3
[18] = target: Cannabinoid receptor 2 (Mus musculus) (UniProt P47936); test: Displacement of [3H]CP55, 940 from mouse brain membrane CB2 receptor; outline: as §2
Chain of Cannabinoid receptor 2 (Mus musculus) (P47936 whole entry): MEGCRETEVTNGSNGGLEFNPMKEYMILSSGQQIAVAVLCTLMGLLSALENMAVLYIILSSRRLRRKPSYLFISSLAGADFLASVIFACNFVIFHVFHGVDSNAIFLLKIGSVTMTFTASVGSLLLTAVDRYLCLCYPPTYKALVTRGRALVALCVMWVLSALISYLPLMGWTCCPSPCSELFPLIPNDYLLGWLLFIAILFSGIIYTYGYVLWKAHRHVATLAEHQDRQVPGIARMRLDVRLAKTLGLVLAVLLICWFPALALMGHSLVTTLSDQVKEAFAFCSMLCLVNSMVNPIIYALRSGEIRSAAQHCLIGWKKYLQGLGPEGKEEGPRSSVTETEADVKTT

[19] = Metabolic stability in human liver microsomes assessed as half life at 5 uM incubated for 60 mins by UV-Vis spectrophotometry; assay type: ADME, Microsome
[20] = Mutagenicity in Salmonella typhimurium TA100 assessed as number of revertants in presence of liver S9 fraction at 5 to 230 uM incubated for 2 days by AMES test; assay type: toxicity, subcellular; conditions: salmonella enterica subsp. enterica serovar typhimurium, s9, 48 h
[21] = Mutagenicity in Salmonella typhimurium TA98 assessed as number of revertants in presence of liver S9 fraction at 5 to 230 uM incubated for 2 days by AMES test; assay type: toxicity, subcellular; conditions: salmonella enterica subsp. enterica serovar typhimurium, s9, 48 h
[22] = Mutagenicity in Salmonella typhimurium TA98 assessed as number of revertants at 5 to 230 uM incubated for 2 days by AMES test; assay type: toxicity; conditions: salmonella enterica subsp. enterica serovar typhimurium, 48 h
[23] = Mutagenicity in Salmonella typhimurium TA100 assessed as number of revertants at 5 to 230 uM incubated for 2 days by AMES test; assay type: toxicity; conditions: salmonella enterica subsp. enterica serovar typhimurium, 48 h

NC(=O)c1ccn(-c2cccc(OC(=O)NCCCN3CCN(c4ccccc4)CC3)c2)c1
Ki (D(2) dopamine receptor): 0.066 µM
IC50 [1]: 0.094 µM
Ki (D(3) dopamine receptor): 0.034 µM
IC50 [2]: 3.5 µM
Ki [3]: 0.025 µM

Cc1cc(C(N)=O)c(-c2cccc(OC(=O)NCCN3CCN(c4ccccc4)CC3)c2)[nH]1
IC50 [1]: 0.195 µM
Ki [3]: 0.05 µM

Cc1cc(C(N)=O)c(-c2cccc(OC(=O)NCCN3CCN(c4ccccc4)CC3)c2)o1
K [4]: 0.02842 ×10⁻¹ /min
K [5]: 0.03482 ×10⁻¹ /min
Ki (D(2) dopamine receptor): 0.138 µM
inhibition [6]: inactive
microsomal CLint at 5 µM [7]: 47.4 µL/min/mg
solubility [8]: 991 µM (≈ 444 µg/mL)
Activity (IMR-32 [9]): Active
Retention_time [10]: 9.004 min
inhibition [11]: inactive
IC50 (NIH3T3): 68 µM
solubility [12]: 2 µM (≈ 0.897 µg/mL)
microsomal CLint at 5 µM [13]: 59.2 µL/min/mg
IC50 [1]: 0.00089 µM
Activity (IMR-32 [14]): Non-Toxic
Ki (D(3) dopamine receptor): 0.105 µM
half-life at 5 µM [15]: 19.9 min
IC50 [2]: < 0.1 µM
pIC50 ([2]; hek293): > 7
Activity (IMR-32 [16]): Active
Ki [3]: 0.00023 µM
remaining at 24 h [17]: 99.9%
IC50 (U373 MG): 23 µM
inhibition [18]: inactive
half-life at 5 µM [19]: 24.4 min

Cc1cc(C(N)=O)c(-c2cccc(OC(=O)NCCN3CCN(c4ccccc4)CC3)c2)n1C
IC50 [1]: 0.175 µM
Ki [3]: 0.046 µM

NC(=O)c1ccn(-c2cccc(NC(=O)NCCN3CCN(c4ccccc4)CC3)c2)c1
IC50 [1]: 1.6 µM
Ki [3]: 0.42 µM

NC(=O)c1ccn(-c2cccc(OC(=O)NCCCCCCc3ccccc3)c2)c1
K [4]: 0.02496 ×10⁻¹ /min
K [5]: 0.01379 ×10⁻¹ /min
microsomal CLint at 5 µM [7]: 41.6 µL/min/mg
solubility [8]: 465 µM (≈ 189 µg/mL)
Activity (IMR-32 [9]): Active
Retention_time [10]: 13.72 min
IC50 (NIH3T3): 75 µM
microsomal CLint at 5 µM [13]: 23.4 µL/min/mg
Activity (IMR-32 [14]): Non-Toxic
half-life at 5 µM [15]: 50.3 min
Activity (IMR-32 [16]): Active
remaining at 24 h [17]: 92.1%
IC50 (U373 MG): 50 µM
half-life at 5 µM [19]: 27.8 min

Cc1cc(C(N)=O)c(-c2cccc(OC(=O)NCCCN3CCN(c4ccccc4)CC3)c2)o1
Ki (D(2) dopamine receptor): 0.029 µM
IC50 [1]: 0.062 µM
Ki (D(3) dopamine receptor): 0.019 µM
IC50 [2]: 1.1 µM
Ki [3]: 0.016 µM

NC(=O)c1cn(-c2cccc(OC(=O)NCCN3CCN(c4ccccc4)CC3)c2)nn1
IC50 [1]: 0.757 µM
Ki [3]: 0.194 µM

Cn1c(C(N)=O)ccc1-c1cccc(OC(=O)NCCN2CCN(c3ccccc3)CC2)c1
Ki (D(2) dopamine receptor): 0.056 µM
IC50 [1]: 0.791 µM
Ki (D(3) dopamine receptor): 0.076 µM
IC50 [2]: 6.4 µM
Ki [3]: 0.203 µM

Cc1cc(C(N)=O)c(-c2cccc(OC(=O)NCCN3CCN(c4ccccc4)CC3)c2)s1
Ki (D(2) dopamine receptor): 0.214 µM
IC50 [1]: 0.026 µM
Ki (D(3) dopamine receptor): 0.148 µM
IC50 [2]: 0.28 µM
Ki [3]: 0.00688 µM

NC(=O)c1ccn(-c2cccc(OC(=O)NCCN3CCN(c4ccccc4)CC3)c2)c1
Activity [20]: Non-Toxic
Ki (D(2) dopamine receptor): 0.186 µM
inhibition [6]: inactive
Activity [21]: Non-Toxic
inhibition [11]: inactive
IC50 (NIH3T3): 5 µM
IC50 [1]: 0.058 µM
Ki (D(3) dopamine receptor): 0.105 µM
Activity [22]: Non-Toxic
IC50 [2]: 5.3 µM
Ki [3]: 0.016 µM
Activity [23]: Non-Toxic
inhibition [18]: inactive
